Measured values reported in ChEMBL document CHEMBL3853270, “Influence of Birch Bark Triterpenes on Keratinocytes and Fibroblasts from Diabetic and Nondiabetic Donors” (2016).
The source made the active and inactive calls. No cut-off for these calls is given here.

Columns and labels:
Assay type in all cases: functional
[1] = Effect on wound healing activity in diabetic adult human primary fibroblasts assessed as upregulation of soluble TNFR1 protein levels at 1.96 uM after 24 hrs by bead-based suspension array analysis; conditions: Fibroblast
[2] = Effect on wound healing activity in diabetic adult human primary fibroblasts assessed as upregulation of RANTES protein levels at 1.96 uM after 24 hrs by bead-based suspension array analysis; conditions: Fibroblast
[3] = test system: Keratinocyte; experiment: Effect on actin cytoskeleton in human diabetic primary keratinocytes assessed as formation of cellular protrusions at 10 nM after 2 hrs by rhodamine phalloidin-staining based fluorescence microscopic analysis
Summary of the method: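 Subconfluent cells on glass coverslips, collagen type I coated for fibroblasts; keratinocytes starved 2 days before stimulation. Exposure 2 h, then rhodamine-phalloidin staining (1:25 in PBS) and fluorescence microscopy. Controls were DMSO as solvent and PDGF (fibroblasts) or CNF1 (keratinocytes). Where used, p38-MAPK inhibitor LN 950 (100 nM) was added 30 min beforehand.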

[4] = test system: Fibroblast; experiment: Effect on growth factor related gene expression in non-diabetic young human primary fibroblasts assessed as VEGFA mRNA levels at 9.81 uM after 6 hrs by qPCR analysis
Summary of the method: (§1)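 Primary human dermal fibroblasts (young or adult nondiabetic, adult diabetic donor) were treated for 6 h against a 0.1% DMSO solvent control. RNA from 320 000 cells per sample was measured by Fluidigm Biomark high-throughput qPCR. Values are fold change relative to solvent control, from four independent experiments, with SD. One-way ANOVA with Bonferroni post-test was applied.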

[5] = test system: Fibroblast; experiment: Effect on growth factor related gene expression in non-diabetic adult human primary fibroblasts assessed as GDF15 mRNA levels at 9.81 uM after 6 hrs by qPCR analysis; summary of the method: as §1
[6] = test system: Fibroblast; experiment: Effect on adhesion molecules related gene expression in diabetic adult human primary fibroblasts assessed as ICAM1 mRNA levels at 9.81 uM after 6 hrs by qPCR analysis
Summary of the method: (§2)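 Dermal fibroblasts from nondiabetic adult and diabetic adult donors, exposed for 6 h at 1.96 or 9.81 μM. ICAM-1 and VCAM-1 mRNA measured by standard qRT-PCR, n = 3. Fold change versus 0.1% DMSO control, SD, one-way ANOVA with Bonferroni post-test.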

[7] = test system: Fibroblast; experiment: Effect on adhesion molecules related gene expression in non-diabetic adult human primary fibroblasts assessed as VCAM1 mRNA levels at 1.96 uM after 6 hrs by qPCR analysis; summary of the method: as §2
[8] = test system: Fibroblast; experiment: Effect on chemokines related gene expression in non-diabetic young human primary fibroblasts assessed as CCL2 mRNA levels at 9.81 uM after 6 hrs by qPCR analysis; summary of the method: as §1
[9] = test system: Fibroblast; experiment: Effect on antioxidant related gene expression in non-diabetic young human primary fibroblasts assessed as SOD2 mRNA levels at 9.81 uM after 6 hrs by qPCR analysis
[10] = test system: Keratinocyte; experiment: Effect on cellular connection related gene expression in non-diabetic adult human primary keratinocytes assessed as CLDN4 mRNA levels at 1.96 uM after 6 hrs by qPCR analysis
[11] = test system: Fibroblast; experiment: Effect on growth factor related gene expression in non-diabetic adult human primary fibroblasts assessed as VEGFA mRNA levels at 9.81 uM after 6 hrs by qPCR analysis; summary of the method: as §1
[12] = test system: Keratinocyte; experiment: Effect on MMP1 mRNA expression levels in diabetic adult human primary keratinocytes at 1.96 uM after 6 hrs by qPCR analysis
Summary of the method: (§3)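 Primary keratinocytes from nondiabetic young and adult and diabetic adult donors; 400 000 cells per sample, 6 h exposure at 1.96 or 9.81 μM. RNA extracted and read on a high-throughput qPCR chip. Results are fold change versus 0.1% DMSO solvent control from 5−7 independent experiments over two donors per group, SD, one-way ANOVA with Bonferroni post-test.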

[13] = test system: Keratinocyte; experiment: Effect on pro-inflammatory related gene expression in diabetic adult human primary keratinocytes assessed as IL6 mRNA levels at 1.96 uM after 6 hrs by qPCR analysis
[14] = Effect on wound healing activity in non-diabetic adult human primary keratinocytes assessed as upregulation of MIF protein levels at 1.96 uM after 24 hrs by bead-based suspension array analysis; conditions: Keratinocyte
[15] = test system: Keratinocyte; experiment: Effect on pro-inflammatory related gene expression in diabetic adult human primary keratinocytes assessed as PTGS2 mRNA levels at 1.96 uM after 6 hrs by qPCR analysis
[16] = test system: Keratinocyte; experiment: Effect on chemokines related gene expression in non-diabetic adult human primary keratinocytes assessed as IL8 mRNA levels at 9.81 uM after 6 hrs by qPCR analysis
[17] = test system: Keratinocyte; experiment: Effect on chemokines related gene expression in diabetic adult human primary keratinocytes assessed as CXCL10 mRNA levels at 1.96 uM after 6 hrs by qPCR analysis
[18] = test system: Keratinocyte; experiment: Effect on chemokines related gene expression in diabetic adult human primary keratinocytes assessed as CXCL10 mRNA levels at 9.81 uM after 6 hrs by qPCR analysis
[19] = test system: Keratinocyte; experiment: Effect on pro-inflammatory related gene expression in non-diabetic adult human primary keratinocytes assessed as PTGS2 mRNA levels at 9.81 uM after 6 hrs by qPCR analysis
[20] = test system: Fibroblast; experiment: Effect on antiinflammatory related gene expression in non-diabetic adult human primary fibroblasts assessed as SOCS3 mRNA levels at 9.81 uM after 6 hrs by qPCR analysis
Summary of the method: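 Primary dermal fibroblasts from one nondiabetic young, one nondiabetic adult and one diabetic adult donor; 320 000 cells per sample, 6 h at 1.96 or 9.81 μM. RNA measured on a high-throughput qPCR chip. Fold change versus 0.1% DMSO control, four independent experiments, SD, one-way ANOVA with Bonferroni post-test.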

[21] = Effect on wound healing activity in diabetic adult human primary keratinocytes assessed as upregulation of IL8 protein levels at 1.96 uM after 24 hrs by bead-based suspension array analysis; conditions: Keratinocyte
[22] = test system: Keratinocyte; experiment: Effect on chemokines related gene expression in non-diabetic adult human primary keratinocytes assessed as CXCL10 mRNA levels at 1.96 uM after 6 hrs by qPCR analysis
[23] = test system: Keratinocyte; experiment: Effect on pro-inflammatory related gene expression in non-diabetic adult human primary keratinocytes assessed as PTGS2 mRNA levels at 1.96 uM after 6 hrs by qPCR analysis
[24] = test system: Keratinocyte; experiment: Effect on ECM related gene expression in non-diabetic adult human primary keratinocytes assessed as FBN1 mRNA levels at 1.96 uM after 6 hrs by qPCR analysis; summary of the method: as §3
[25] = test system: Keratinocyte; experiment: Effect on wound healing activity in diabetic adult human primary keratinocytes assessed as increase in soluble gp130 part of IL6 receptor protein levels at 1.96 uM after 24 hrs by bead-based suspension array analysis
[26] = test system: Keratinocyte; experiment: Effect on cellular connection related gene expression in non-diabetic adult human primary keratinocytes assessed as CLDN4 mRNA levels at 9.81 uM after 6 hrs by qPCR analysis
[27] = test system: Keratinocyte; experiment: Effect on pro-inflammatory related gene expression in non-diabetic adult human primary keratinocytes assessed as IL1B mRNA levels at 9.81 uM after 6 hrs by qPCR analysis
[28] = test system: Keratinocyte; experiment: Effect on chemokines related gene expression in non-diabetic adult human primary keratinocytes assessed as IL8 mRNA levels at 1.96 uM after 6 hrs by qPCR analysis
[29] = test system: Keratinocyte; experiment: Effect on pro-inflammatory related gene expression in non-diabetic adult human primary keratinocytes assessed as IL1R1 mRNA levels at 1.96 uM after 6 hrs by qPCR analysis

Which results are given for C=C(C)[C@@H]1CC[C@]2(CO)CC[C@]3(C)[C@H](CC[C@@H]4[C@@]5(C)CC[C@H](O)C(C)(C)[C@@H]5CC[C@]43C)[C@@H]12 [BETULIN]?
Activity [1]: Active; Activity [2]: Active; Activity [3]: Active; fold change (FC) [4]: 2; fold change (FC) [5]: 3.2; fold change (FC) [6]: 2.3; fold change (FC) [7]: 63; fold change (FC) [8]: 4.3; fold change (FC) [9]: 2.2; fold change (FC) [10]: 1; fold change (FC) [11]: 2; fold change (FC) [12]: 1.2; fold change (FC) [13]: 12.8; Activity [14]: Active; fold change (FC) [15]: 1.3; fold change (FC) [16]: 69.9; fold change (FC) [17]: 6; fold change (FC) [18]: 12.1; fold change (FC) [19]: 1.3; fold change (FC) [20]: 24.6; Activity [21]: Active; fold change (FC) [22]: 2.9; fold change (FC) [23]: 1; fold change (FC) [24]: 0.9; Activity [25]: Active; fold change (FC) [26]: 1.5; fold change (FC) [27]: 0.9; fold change (FC) [28]: 24.2; fold change (FC) [29]: 0.7
